A selection: hits, their analogues and other compounds. The true share with any hit is near 1.5%.
APJ ag: activates the human apelin receptor APJ; P35414; CHO-K1 APJ PathHunter beta-arrestin, luminescence; 0% DMSO wells, 100% apelin; activation, % at 20 µM; 330,000 compounds, 0.11% hits; AID 2520;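 active means activation more than six SD over the plate average, tested at 20 µM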;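 further: 0% = DMSO alone and 100% = apelin-13 at 10 nM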
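Test system – PathHunter CHO-K1 APJ (AGTRL-1) beta-arrestin reporter cells · Input – 1000 cells/well · Compound – single test compound dose, 20 µM final, 1% DMSO · Times – compound stimulation 90 min at 25 °C, detection 60 min · Technique – beta-gal luminescence · Read-out basis – APJ–arrestin association signal · Control set – negative DMSO alone, positive Apelin-13 at 10 nM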
APJ antag: blocks the human apelin receptor APJ. inhibition, % at 20 µM. P35414. AID 2521. 330,000 compounds, 0.32% hits. CHO-K1 APJ beta-arrestin complementation, luminescence;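 active means inhibition above about 40% at 20 µM, limit read from the data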;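 further: cells challenged with 10 nM apelin-13 agonist together with compound; plate controls were apelin-13 plus DMSO wells for no effect and DMSO wells lacking apelin-13 for full effect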
CXCR6 inh: CXCR6 (human) receptor inhibition. O00574. CHO-K1 PathHunter CXCR6 beta-arrestin, luminescence. inhibition, % at 20 µM. 360,000 compounds, 0.36% hits; in the data active means inhibition above about 34%, passing the limit was not always enough;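 further: antagonist mode with CXCL16 agonist at 10 nM final; 0% = 10 nM CXCL16 with DMSO and 100% = unstimulated wells without agonist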
EBI2 antag: blocks human EBI2 receptor beta-arrestin signaling | P32249 | EBI2 beta-arrestin recruitment, luminescence, 7a,25-OHC stimulated | inhibition, % at 5 µM | 360,000 compounds, 0.81% hits | AID 651636; in the data active means inhibition above about 38%;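 further: enzyme fragment complementation signal reports receptor beta-arrestin coupling in cells; 0% = agonist plus DMSO wells and 100% = wells without agonist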
CCR6 antagonist: antagonists of human CCR6 receptor; P51684; CHO-K1 CCR6 PathHunter beta-arrestin, luminescence, CCL20-stimulated; inhibition, % at 20 µM; 340,000 compounds, 0.49% hits; AID 493098;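 active means compounds whose inhibition of the agonist-driven luminescence signal at 20 µM reaches about 50%, limit read from the data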;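 further: cells stimulated with CCL20 at 14 nM final; plate controls were DMSO with CCL20 for no effect and DMSO without agonist for full effect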
Target sequence (P51684 whole entry, looked up): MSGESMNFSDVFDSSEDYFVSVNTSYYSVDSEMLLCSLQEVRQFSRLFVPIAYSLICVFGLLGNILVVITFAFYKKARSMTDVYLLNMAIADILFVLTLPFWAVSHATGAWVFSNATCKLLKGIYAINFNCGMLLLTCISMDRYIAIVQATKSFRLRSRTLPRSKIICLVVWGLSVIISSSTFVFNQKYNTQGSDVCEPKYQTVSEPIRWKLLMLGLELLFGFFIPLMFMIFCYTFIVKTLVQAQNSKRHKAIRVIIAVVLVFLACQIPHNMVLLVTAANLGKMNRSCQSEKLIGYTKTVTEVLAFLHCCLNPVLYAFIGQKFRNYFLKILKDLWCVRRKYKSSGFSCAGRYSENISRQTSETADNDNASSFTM
APJ antag confirm: APJ receptor antagonism confirmation; APJ beta-arrestin recruitment, luminescence, antagonist mode; inhibition, % at 20 µM; shares compounds with APJ antag; 950 compounds, 66% hits; AID 2766; in the data active means inhibition above about 50%
CXCR6 confirm: CXCR6 antagonism confirmation, single concentration. shares compounds with CXCR6 inh. CHO-K1 CXCR6 PathHunter beta-arrestin, luminescence. inhibition, % at 20 µM. 700 compounds, 65% hits. AID 602409;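 active means mean inhibition over four retests above 40%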;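 further: receptor stimulated with 10 nM CXCL16 agonist; beta-galactosidase fragment complementation upon beta-arrestin recruitment to receptor; plate controls were CXCL16 plus DMSO for no effect and DMSO without CXCL16 for full effect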
EBI2 conf: EBI2 (human) antagonism, single concentration confirmation | EBI2 beta-arrestin luminescence, 7a,25-OHC antagonism | 2,400 compounds, 29% hits | inhibition, % at 5 µM | shares compounds with EBI2 antag;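 active means inhibition of at least 50%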
EBI2 ag: EBI2 agonism counter-screen; activation, % at 5 µM; shares compounds with EBI2 antag; AID 652000; EBI2-expressing cells, agonist mode, luminescence, 60 min; 0% vehicle, 100% 7α,25-dihydroxycholesterol control; 2,400 tested, under 10 active;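 active means activation of at least 50%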
bGal cs: counter-screen for EBI2 antagonists: E. coli beta-galactosidase inhibition; inhibition, % at 5 µM; 2,400 compounds, 1% hits; shares compounds with EBI2 antag; purified beta-galactosidase, luminescent Galacton Star, 15 min;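 active means replicate-average signal at least 3 plate SD below neutral wells, shown as high inhibition, flagging enzyme-inhibiting false positives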;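 further: 0% = DMSO wells with enzyme and 100% = wells lacking enzyme; higher means stronger loss of beta-gal luminescence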
* marks the source's active call; other numbers are inactive results; · = no result given.

SMILES	APJ ag	APJ antag	CXCR6 inh	EBI2 antag	CCR6 antagonist	APJ antag confirm	CXCR6 confirm	others
CC(=O)OCCCNc1cc(Sc2nc3ccccc3s2)c2nonc2c1[N+](=O)[O-]	-6	77*	93*	63*	104*	101*	103*
CC(C)(C)c1ccc(-n2nc(C#N)c(Cl)cc2=O)cc1	-1	60*	61*	82*	50	83*	70*
CCOC(=O)c1c(NC(=O)CN2CCCc3ccccc32)sc(C(C)=O)c1C	-3	-5	-14	-2	-29	·	·
CN(C)C(=O)c1ccc(NC(=O)c2cccc(S(=O)(=O)N3CCN(Cc4ccccc4)CC3)c2)cc1	·	·	-5	-23	2	·	·
COc1ccc(C2=NN(C(=O)CSc3nc(=O)n4cc(C)ccc4n3)C(c3ccc(C)cc3)C2)cc1 (stereo unspecified)	8	23	9	63*	11	·	·	EBI2 conf=30;EBI2 ag=0;bGal cs=9
C/C(=N\NC(=O)Cn1c(-c2ccccn2)nc2ccccc21)c1ccccc1	-9	47*	46*	8	60*	72*	47*
CN(C(=O)c1cccc(NC(=O)Cc2ccc(NC(=O)C3CCN(S(=O)(=O)c4cccc([N+](=O)[O-])c4)CC3)cc2)c1)C1CCCC1	·	·	-4	36	2	·	·
O=C(COC(=O)/C=C/c1ccc(C(F)(F)F)cc1)NC(=O)NCc1ccco1	-3	-2	-8	19	3	·	·
CCOC(=O)C1CCCN(c2c(C(=O)c3ccccc3)cnc3ccc(OC)cc23)C1 (stereo unspecified)	-12	58*	70*	41	83*	96*	69*
Cc1ccc2c(c1)C(=O)C(=O)N2c1ccc(C(F)(F)F)cc1	-7	17	18	-8	9	·	·
O=C(O)CCCCCCCCCCCNC(=O)NC12CC3CC(CC(C3)C1)C2	-2	3	-7	-4	1	·	·
COc1cc(-c2cc(NC(C)=O)c3ncc(-c4ccc(F)cc4)n3c2)cc(OC)c1OC	·	·	10	13	·	·	·
COc1ccc(/C=C/C(=O)c2ccc(Cl)s2)cc1O	-2	3	14	13	27	·	·
CCOc1ccc(NC(=O)Nc2ccc3nsnc3c2)cc1	-4	5	3	9	18	·	·
Cn1cnc([N+](=O)[O-])c1S(=O)(=O)Nc1ccccc1	·	·	11	2	4	·	·
CCCc1cc(NCc2ccccn2)n2c(nc3ccccc32)c1C#N	3	-20	59*	-38	2	·	-1
CCc1ccc(C(=O)NNc2ccc(C)c(Cl)c2)cc1	-9	53*	10	46*	38	80*	·	EBI2 conf=23;EBI2 ag=-3;bGal cs=-8
Cc1ccsc1/C=C/c1ccc2cccc(O)c2n1	-11	46*	60*	41	74*	41	66*
Fc1ccc(NC(=S)NNc2ncc(C(F)(F)F)cc2Cl)c(F)c1	-7	72*	81*	19	92*	99*	76*
CCCCC1Cc2[nH]c(=S)[nH]c(=O)c2C(c2ccc(Cl)cc2)O1 (stereo unspecified)	·	·	0	-9	·	·	·
CC(C)c1ccc(O)c(NC(=S)NC(=O)c2cccnc2)c1	-10	59*	60*	22	69*	84*	67*
COc1ccc(OCCNc2cc(N3CCOCC3)ccc2[N+](=O)[O-])cc1	0	-1	18	30	19	·	·
Nc1ccccc1NC1=CC(=O)CC(c2ccccc2)C1 (stereo unspecified)	-2	9	·	·	·	·	·
COC(=O)CSc1[nH]c2ccc(Br)cc2c1[N+](=O)[O-]	-7	41*	41*	18	61*	55*	46*
O=C1C(Cc2ccccc2)Nc2ncnc(N3CCN(c4ccccc4)CC3)c2N1Cc1ccc(Cl)cc1 (stereo unspecified)	-17	65*	68*	65*	78*	104*	70*	EBI2 conf=71*;EBI2 ag=-4;bGal cs=39*
SMILES	APJ ag	APJ antag	CXCR6 inh	EBI2 antag	CCR6 antagonist	APJ antag confirm	CXCR6 confirm	others
C/C(=N\NC(=O)c1cccc(Br)c1)c1ccccn1	-18	67*	31	67*	65*	59*	·	EBI2 conf=82*;EBI2 ag=-2;bGal cs=9
Cc1ccc(OCCN2C(=O)c3ccccc3C2=O)c([N+](=O)[O-])c1	-5	48*	53*	62*	46	66*	58*	EBI2 conf=52*;EBI2 ag=0;bGal cs=7
COc1cc(NC(=O)CCCl)cc(-n2cnnn2)c1	-2	4	6	6	16	·	·
COc1ccc(N2C(=O)c3ccccc3NC(=O)C2C(=O)NCC(C)C)cc1 (stereo unspecified)	·	·	·	-8	·	·	·
C/C(=N/NC(=O)c1ccc(C(C)(C)C)cc1)c1ccccn1	-19	69*	77*	74*	94*	88*	82*	EBI2 conf=87*;EBI2 ag=-3;bGal cs=7
O=C(Nc1nc2c(F)cc(F)cc2s1)c1ccccn1	-8	80*	49*	63*	79*	84*	69*
c1ccc(-c2nc(N3CCCCCC3)c3ccccc3n2)nc1	-8	49*	13	-4	40	62*	·
COc1ccc(CN2C(=O)C(Cc3ccccc3)Nc3ncnc(N4CCN(c5ccccc5)CC4)c32)cc1 (stereo unspecified)	-21	53*	70*	44*	80*	110*	68*	EBI2 conf=40;EBI2 ag=-2;bGal cs=32*
CCN1CCN(C(c2ccccc2)c2nnnn2Cc2ccc(OC)cc2)CC1 (stereo unspecified)	-1	6	0	2	3	·	·
Cc1cccnc1Nc1nc(-c2ccccn2)cs1	-11	80*	72*	76*	72*	103*	89*
CC1CC(C)(C)CC2(C1)NC(=O)N(CC(=O)N1CCN(S(=O)(=O)c3ccc(F)c(F)c3F)CC1)C2=O (stereo unspecified)	·	·	-8	10	5	·	·
CCS(=O)(=O)c1ncc(Cl)c(C(=O)Nc2ccc(S(=O)(=O)N(C)c3ccccc3)cc2)n1	-5	67*	85*	86*	94*	102*	92*
O=C(NNc1ccc([N+](=O)[O-])cc1[N+](=O)[O-])c1ccco1	-16	51*	44*	8	58*	79*	48*
C[C@H]1CN([C@@H](C)CO)C(=O)c2cc(Br)cnc2O[C@H]1CN(C)C(=O)c1ccc2c(c1)OCO2	·	·	-2	-4	·	·	·
COc1ccccc1-n1cnnc1SCC(=O)N1CCOCC1	-1	15	8	-1	7	·	·
CCn1c(=O)cc(NC2=NCC(C)CN2c2cccc(Cl)c2)n(C)c1=O (stereo unspecified)	-10	62*	57*	33	66*	110*	59*
